# Rce1 inh: yeast Rce1p protease inhibitors, primary screen, biochemical, fluorescence, cell-free homogeneous | yeast membranes, quenched prenylated peptide cleavage fluorescence | calls only | actives 0.27% (n = 290,000) | AID 2563, 2010;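 active means fall in fluorescence gain of 50% or more versus controls, with final raw signal at or below 3038400; inconclusive means same 50% fall but final raw signal above 3038400; inactive means fall in fluorescence gain under 50%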;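 further: plate controls were neutral control wells for no effect and wells lacking membranes for full effect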
# Lipid droplet: inhibitors of hepatocyte lipid droplet formation, primary screen, imaging, high-throughput imaging, BODIPY stain; AML12 mouse hepatocytes, oleate lipid droplets; inhibition, % at 6.5 µM; actives 0.4% (n = 240,000);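 active means lipid droplet intensity inhibited by at least 50%, with more than 500 cells counted; inconclusive means wells with under 300 cells, treated as cytotoxic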
#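 Test system: AML12 mouse liver cells; schedule: overnight exposure; technique: high-content imaging of BODIPY-stained droplets and DAPI nuclei; read-out: % inhibition of corrected integrated BODIPY droplet signal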
# proCasp3 act: activators of human procaspase-3 D3A mutant, primary screen, biochemical, absorbance, PC-3 D3A mutant, single concentration; Caspase-3 (Homo sapiens), P42574; recombinant procaspase-3 D3A, Ac-DEVD-pNA absorbance 405 nm; activation, % at 8.5 µM; actives 0.11% (n = 330,000);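 active means activation above the mean of all tested compounds plus 3 SD, cut at about 21% in these data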;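 further: 0% = DMSO alone and 100% = DMSO wells spiked with extra 5 µM PC-3 D3A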
#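 Assay system – Procaspase-3 D3A mutant, all three cleavage aspartates alanine · Controls – DMSO-only low control, 5 µM PC-3 D3A high control · Schedule – 1 h compound preincubation, 2 h substrate hydrolysis at 25 °C · Signal – 405 nm absorbance of p-nitroaniline, reads at 0 and 120 min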
# procasp7 counter: procaspase-7 activators, primary screen, counter-screen for procaspase-3 activator project, biochemical, absorbance, HTS, human. Caspase-7 (Homo sapiens), P55210. recombinant procaspase-7, Ac-DEVD-pNA absorbance 405 nm; D23A/D198A/D206A triple mutant, cannot self-cleave; scale: DMSO 0, 5 µM enzyme 100. activation, % at 8.5 µM. actives 0.093% (n = 330,000). AID 463210, 2010;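 active means percent activation above the screen-wide mean plus 3 SD, cut at about 25% in these data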
#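 Material: Procaspase-7 triple mutant (PC-7 D3A) | Quantity: 2 µM procaspase-7 mutant as dispensed | Reagent: DEVD-pNA substrate | Times: 1 h preincubation, 2 h reaction | Technique: 405 nm absorbance of p-nitroaniline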
# pCIP destab: p/CIP-EGFP fusion destabilizers, primary screen, fluorescence, F442A cells; 16 h; actives 0.01% (n = 290,000); decrease of EGFP signal, % at 10 µM;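 active means EGFP signal decrease of at least 30% at 10 µM or well 3 SD below plate mean, unless failing retest; inactive means the rest, including hits failing retest or dose response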
# Target sequence (Q05BA5 1-1403): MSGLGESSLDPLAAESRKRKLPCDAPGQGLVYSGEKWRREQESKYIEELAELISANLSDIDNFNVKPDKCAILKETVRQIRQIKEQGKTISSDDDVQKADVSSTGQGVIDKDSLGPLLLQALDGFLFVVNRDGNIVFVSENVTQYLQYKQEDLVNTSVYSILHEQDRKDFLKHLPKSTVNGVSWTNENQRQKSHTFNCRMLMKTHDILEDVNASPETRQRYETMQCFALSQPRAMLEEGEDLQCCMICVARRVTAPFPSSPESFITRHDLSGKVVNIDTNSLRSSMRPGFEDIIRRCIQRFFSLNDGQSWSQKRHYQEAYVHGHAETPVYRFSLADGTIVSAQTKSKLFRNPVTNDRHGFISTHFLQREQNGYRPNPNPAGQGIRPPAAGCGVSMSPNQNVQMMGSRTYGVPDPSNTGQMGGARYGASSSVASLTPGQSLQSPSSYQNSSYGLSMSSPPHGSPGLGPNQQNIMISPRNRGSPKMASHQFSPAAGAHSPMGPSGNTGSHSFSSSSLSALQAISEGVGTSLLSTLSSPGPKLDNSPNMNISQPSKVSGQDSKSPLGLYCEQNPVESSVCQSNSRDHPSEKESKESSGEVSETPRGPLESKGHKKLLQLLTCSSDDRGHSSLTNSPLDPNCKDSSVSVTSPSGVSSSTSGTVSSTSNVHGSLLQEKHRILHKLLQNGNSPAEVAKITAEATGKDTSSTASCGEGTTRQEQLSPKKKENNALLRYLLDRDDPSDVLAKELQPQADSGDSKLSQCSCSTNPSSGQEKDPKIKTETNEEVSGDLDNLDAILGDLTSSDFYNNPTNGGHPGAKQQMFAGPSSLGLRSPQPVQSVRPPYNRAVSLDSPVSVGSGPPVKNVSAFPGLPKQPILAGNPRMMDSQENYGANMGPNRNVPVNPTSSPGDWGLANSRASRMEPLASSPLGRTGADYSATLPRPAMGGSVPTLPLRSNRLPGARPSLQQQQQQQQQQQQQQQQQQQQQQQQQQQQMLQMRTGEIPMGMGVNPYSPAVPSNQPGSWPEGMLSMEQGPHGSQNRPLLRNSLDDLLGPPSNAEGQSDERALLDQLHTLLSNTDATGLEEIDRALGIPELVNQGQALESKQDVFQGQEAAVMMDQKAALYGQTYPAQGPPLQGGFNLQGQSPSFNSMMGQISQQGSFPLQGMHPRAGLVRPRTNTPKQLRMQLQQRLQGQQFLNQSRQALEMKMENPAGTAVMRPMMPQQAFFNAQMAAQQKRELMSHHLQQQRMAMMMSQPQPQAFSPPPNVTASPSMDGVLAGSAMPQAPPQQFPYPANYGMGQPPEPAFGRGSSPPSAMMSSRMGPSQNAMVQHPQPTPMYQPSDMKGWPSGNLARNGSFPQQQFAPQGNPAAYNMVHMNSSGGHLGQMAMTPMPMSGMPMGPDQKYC
# GAA850 FXN act: FXN promoter activators, primary screen, cell-based, luciferase luminescence, HEK293 lucGAA850. HEK293 lucGAA850 FXN promoter luciferase reporter, 24 h; percent of 10 µM SAHA response. activation, % at 6 µM. actives 0.56% (n = 360,000);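 active means activation above the average of all compounds screened plus 3 SD, cutoff fixed separately per campaign, cut at about 7.5% in these data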;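 further: 0% = DMSO wells and 100% = 10 µM SAHA wells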
# * hit, by the source's call; i = inactive; ? = inconclusive; . = no result given; + = active, no number. A selection: hits, their analogues and other compounds. The true share with any hit is near 1.2%.
SMILES,Rce1 inh,Lipid droplet,proCasp3 act,procasp7 counter,pCIP destab,GAA850 FXN act
COc1ccc2c(c1)c1ncn(CCN3CCCCC3)c(=O)c1n2C,+,-9,8,-2,-19,2
Nc1ncnc2c1ncn2[C@@H]1O[C@H](CNS(=O)(=O)c2cc(S(=O)(=O)c3ccccc3)cs2)[C@@H](O)[C@H]1O,.,.,1,-2,.,-2
CCc1nc2ccc(C(=O)N(CC)CCN(C)C)cn2c1N(C)Cc1nccs1,.,.,.,.,.,-1
COCCNC(=O)CN1C(=O)CC(C)(C)S(=O)(=O)c2ccccc21,i,.,10,15,6,13*
O=C(/C=C/c1ccccc1)Nn1c(-c2cccs2)nc2ccccc2c1=O,i,4,15,5,-6,1
CC(C)(C)c1ccc(CC(=O)N2CCC2(C)C(=O)NS(=O)(=O)c2ccccc2Cl)cc1 (centres undefined),.,.,.,.,.,0
CN(Cc1ccon1)C(=O)C1CCN(C2CCN(CCCc3ccccc3)CC2)CC1,i,-2,.,.,-8,-1
COc1ccc(-n2nc(C(=O)NCC(=O)NCc3ccc(F)cc3)c3ccccc3c2=O)cc1,+,6,3,-6,-11,-3
CCOC(=O)C1CCN(S(=O)(=O)c2ccc3c4c(cccc24)C(=O)N3CC)CC1,.,.,-6,0,.,-1
CCOC(=O)N1CCC(NC(=O)c2cccn3c(=O)c4cc(Br)ccc4nc23)CC1,i,.,2,0,40*,2
CC1(C)CCCN(C(=O)c2ccc3c(c2NCCO)C(=O)c2ccccc2C3=O)C1,i,98*,-1,-5,-3,-1
Cc1ccc(S(=O)(=O)Nc2ccccc2N=Cc2ccc([N+](=O)[O-])cc2[N+](=O)[O-])cc1,.,.,.,.,.,1
CCOC(=O)c1c(C2COc3ccccc3O2)csc1NC(=O)c1ccccc1 (centres undefined),+,6,-3,15,5,0
Cc1ccsc1/C=N/NC(=O)c1nnn(-c2nonc2N)c1C(C)C,+,-1,4,9,6,-2
Nc1ccc(Cc2ccc(N)c(C(=O)O)c2)cc1C(=O)O,+,28,7,-1,-4,2
O=C(Nc1nnc(-c2ccc(F)cc2)o1)C1CCCN1S(=O)(=O)c1cccs1 (centres undefined),i,.,-8,1,.,1
Cc1ccc2nc3c(c(N)c2c1)CCN3c1ccccc1,i,.,-3,1,4,-1
CC1CCN(Cc2c(C(=O)N/N=C/c3ccc(C(F)(F)F)cc3)nnn2-c2nonc2N)CC1,i,-43,8,-6,-1,0
CCS(=O)(=O)N1CCN(C2CCC(c3ccccc3)CC2)CC1 (centres undefined),+,.,7,3,-8,0
O=C(O)c1c[nH]c2c([N+](=O)[O-])cccc2c1=O,.,.,.,.,.,-1
Cc1ccc(C(=O)c2c3ccccc3[n+]([O-])n2CCO)cc1,+,.,10,-2,.,-1
CN(C)C(=O)c1cccc(COc2ccc(N3C(N)=NC(N)=NC3(C)C)cc2Cl)c1,.,.,.,.,.,-3
O=C(Nc1ccccc1C(=O)NC(Cc1ccccc1)C(=O)O)c1ccccc1 (centres undefined),i,1,0,0,6,2
COc1ccccc1-c1cc(C(=O)O)c2c(=O)n(C)c(=O)n(Cc3ccccc3)c2n1,+,10,0,6,-4,1
Cc1ccc(Nc2nc(N/N=C/c3c[nH]c4ccccc34)nc(N3CCOCC3)n2)cc1,i,126*,-9,-16,-18,2
SMILES,Rce1 inh,Lipid droplet,proCasp3 act,procasp7 counter,pCIP destab,GAA850 FXN act
Cc1ccc(S(=O)(=O)Nc2nc3ccccc3nc2N2CCOCC2)cc1,.,.,1,-7,.,0
Cn1cc(Cc2ccc(C(=O)N3CCOCC3)cn2)c2ccccc21,.,.,.,.,.,-4
CCCCCCCCn1c(=O)c(C(=O)OCC)c(O)c2ccccc21,i,-6,4,3,-9,0
C=CCn1c(N2CCCCCC2)nc2c1c(=O)n(C)c(=O)n2C,+,.,-13,-4,-11,1
O=C(N/N=C/c1ccccn1)c1ccc([N+](=O)[O-])cc1,i,3,-5,4,-32,-1
Cc1cc(C(=O)N/N=C/c2ccccn2)n[nH]1,i,8,-5,2,-13,2
COc1ccc(S(=O)(=O)N2CCC(C)CC2)cc1OC,i,-8,2,5,-6,0
CCOc1ccc(OCCC(=O)OCC(=O)N2CCN(S(=O)(=O)c3ccc(Cl)cc3)CC2)cc1,i,4,-2,6,-17,9.7*
C/C=C(/C)C(=O)O[C@H]1[C@@H](O)c2c(ccc3ccc(=O)oc23)OC1(C)C,+,-7,2,-5,0,-1
COc1ccc(-n2nc(C(=O)NCC(=O)N(C)Cc3ccccc3)c3ccccc3c2=O)cc1,+,-3,8,3,-13,-2
CCN(CC)CCCN(Cc1cc2cc3c(cc2[nH]c1=O)OCO3)C(=S)NCCCN(C)C,+,2,-2,1,17,-1
Cc1ccc(NC(=O)C2(C)CCN2C(=O)CC(c2ccccc2)c2ccccc2)cc1 (centres undefined),.,.,.,.,.,1
CCCCNC(=O)N(O)C1N(/N=C/c2ccco2)C(=S)SC1(C)C (centres undefined),.,.,5,-5,.,0
CCCCCCN(C(=O)CCCCCN1C(=O)NC(c2ccccc2)C(C(=O)OCc2ccccc2)=C1C)C(C(=O)NCCCC)c1ccc(OCC(=O)OC)c(C(=O)OC)c1 (centres undefined),.,52*,.,.,7,.
O=C(CSc1n[nH]c(-c2ccc(S(=O)(=O)N3CCCCC3)cc2)n1)Nc1nccs1,+,-21,2,12,3,1
CCN(CC)CCNC(=O)c1cn(CCOC)c(=O)c2c1c1ccccc1n2C,i,-24,5,10,-6,-2
COc1ccc(-c2cc(C(F)(F)F)nc(SCC(=O)N(C)Cc3cn(C)nc3C)n2)cc1OC,+,-3,-2,-2,-16,4
CC(/C=N/NC(=O)c1cc(-c2ccc(C)o2)[nH]n1)=C\c1ccccc1,i,-2,0,-1,2,0
CC(C)OC(=O)c1c(N)n(CCCN2CCOCC2)c2nc3ccccc3nc12,+,-4,-5,-2,1,-1
